Measurements: ChEMBL document CHEMBL4118027, “Preussilides A-F, Bicyclic Polyketides from the Endophytic Fungus Preussia similis with Antiproliferative Activity” (J Nat Prod, 2017)
Values after ≈ are worked out from the molar mass of the structure shown. Active and inactive are the calls of the source. The rule behind the calls is not given here.

How the values were obtained:
[1] = test system: U2OS; assay: Cell cycle arrest in human U2OS cells assessed as accumulation at sub-G1 phase at 5 ug/ml after 18 hrs by propidium iodide staining based flow cytometry (reference value: 0.19%); type: functional
In short: (§1)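 U2OS were seeded at 7 × 10^5/well in six-well plates and exposed to 5 or 10 μg/mL for 18 h after spreading, with untreated and DMSO mock controls. Cells were trypsinized, fixed in 2% PFA/PBS, then in ice-cold methanol 30 min. Staining: anti-tubulin/anti-lamin antibodies plus RNase A and propidium iodide. Flow cytometry assigned G1, S, G2-M and sub-G1 by DNA content.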

[2] = test system: U2OS; assay: Cell cycle arrest in human U2OS cells assessed as small cells with reduced nuclear size at 5 ug/ml after 18 hrs by propidium iodide staining based flow cytometry (reference value: 0.19%); type: functional; set-up: scale not given: the % may be the effect or the level left; in short: as §1
[3] = test system: PC-3; assay: Cytotoxicity against human PC3 cells assessed as reduction in cell viability after 5 days by MTT assay; type: functional, cell-based; details: PC-3, 120 h
In short: (§2)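 MTT viability assay run over 5 days on a panel of eight lines (L929, KB3.1, A431, A549, SKOV-3, PC-3, MCF-7, U2OS). IC50 values were derived.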

[4] = test system: U2OS; assay: Cell cycle arrest in human U2OS cells assessed as accumulation at sub-G1 phase at 10 ug/ml after 18 hrs by propidium iodide staining based flow cytometry (reference value: 0.19%); type: functional; in short: as §1
[5] = test system: Bacillus subtilis; assay: Antibacterial activity against Bacillus subtilis DSM 10 by serial dilution method; type: functional, organism-based
[6] = test system: U2OS; assay: Cell cycle arrest in human U2OS cells assessed as small cells with reduced nuclear size at 10 ug/ml after 18 hrs by propidium iodide staining based flow cytometry (reference value: 0.19%); type: functional; set-up: scale not given: the % may be the effect or the level left; in short: as §1
[7] = test system: KB 3-1; assay: Cytotoxicity against human KB3-1 cells assessed as reduction in cell viability after 5 days by MTT assay; type: functional, cell-based; details: KB 3-1, 120 h; in short: as §2
[8] = test system: U2OS; assay: Induction of apoptosis in human U2OS cells assessed as tubulin fragmentation up to 10 ug/ml after 18 hrs by flow cytometry; type: functional, cell-based; in short: as §1
[9] = test system: U2OS; assay: Induction of morphological changes in human U2OS cells at 0.25 to 5 ug/ml after 24 hrs by DAPI staining based immunofluorescence microscopic method
[10] = test system: Aspergillus fumigatus; assay: Antifungal activity against Aspergillus fumigatus DSM 819 by serial dilution method; type: functional
[11] = test system: U2OS; assay: Cell cycle arrest in human U2OS cells assessed as accumulation at G1 phase at 10 ug/ml after 18 hrs by propidium iodide staining based flow cytometry (reference value: 50.1%); type: functional; in short: as §1
[12] = test system: Wickerhamomyces anomalus; assay: Antifungal activity against Pichia anomala DSM 6766 by serial dilution method; type: functional, organism-based
[13] = test system: Schizosaccharomyces pombe; assay: Antifungal activity against Schizosaccharomyces pombe DSM 70572 by serial dilution method; type: functional, organism-based
[14] = test system: U2OS; assay: Cell cycle arrest in human U2OS cells assessed as accumulation at G2/M phase at 10 ug/ml after 18 hrs by propidium iodide staining based flow cytometry (reference value: 24.3%); type: functional; in short: as §1
[15] = test system: U2OS; assay: Induction of morphological changes in human U2OS cells assessed as multipolar and duplicated spindle formation at 0.25 to 5 ug/ml after 24 hrs by DAPI staining based immunofluorescence microscopic method; type: functional, cell-based
In short: (§3)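 U2OS in DMEM (4.5 g/L glucose, 10% FBS), 37 °C, 7% CO2, seeded 3 × 10^4/well on fibronectin-coated coverslips and adhered 16 h. Treated 24 h at 0.25, 0.5, 2.5, 5 or 10 μg/mL (diluted from 1 mg/mL DMSO stock), DMSO control. Fixed in 4% PFA/PBS 20 min; anti-α-tubulin (DM1A), phalloidin-Alexa 488 and DNA stain; immunofluorescence imaging.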

[16] = test system: Chromobacterium violaceum; assay: Antibacterial activity against Chromobacterium violaceum DSM 30191 by serial dilution method; type: functional, organism-based
[17] = test system: L929; assay: Induction of nuclear fragmentation in mouse L929 cells at cytotoxic IC50 by DAPI staining based microscopic method; type: functional, cell-based
[18] = test system: Pseudomonas aeruginosa; assay: Antibacterial activity against Pseudomonas aeruginosa PA14 by serial dilution method; type: functional, organism-based
[19] = test system: U2OS; assay: Ratio of compound effect for induction of multipolar and duplicated spindle formation to compound effect for cytotoxicity for human U2OS cells; type: functional
In short: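 Spindle arm: U2OS in DMEM (4.5 g/L glucose, 10% FBS) at 37 °C, 7% CO2, on fibronectin-coated coverslips, adhered 16 h. Treated 24 h at 0.25–10 μg/mL (diluted from 1 mg/mL DMSO stock) with a DMSO control, PFA-fixed, and anti-α-tubulin immunostained to score mitotic spindles. Cytotoxicity arm: 5-day MTT. Ratio compares spindle-inducing concentration with cytotoxic concentration.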

[20] = test system: U2OS; assay: Induction of morphological changes in human U2OS cells assessed as aberrantly sized cells with abnormal small nuclei formation at 0.25 to 5 ug/ml after 24 hrs by DAPI staining based immunofluorescence microscopic method; type: functional, cell-based; in short: as §3
[21] = test system: U2OS; assay: Cell cycle arrest in human U2OS cells assessed as accumulation at G2/M phase at 5 ug/ml after 18 hrs by propidium iodide staining based flow cytometry (reference value: 24.3%); type: functional; in short: as §1
[22] = test system: Escherichia coli; assay: Antibacterial activity against Escherichia coli DSM 498 by serial dilution method; type: functional, organism-based
[23] = test system: A549; assay: Cytotoxicity against human A549 cells assessed as reduction in cell viability after 5 days by MTT assay; type: functional, cell-based; details: A549, 120 h; in short: as §2
[24] = test system: U2OS; assay: Cell cycle arrest in human U2OS cells assessed as accumulation at G1 phase at 5 ug/ml after 18 hrs by propidium iodide staining based flow cytometry (reference value: 50.1%); type: functional; in short: as §1
[25] = test system: Caenorhabditis elegans; assay: Nematicidal activity against Caenorhabditis elegans up to 100 ug/ml; type: functional, organism-based
[26] = test system: U2OS; assay: Induction of nuclear fragmentation in human U2OS cells at 0.25 to 5 ug/ml after 24 hrs by DAPI staining based immunofluorescence microscopic method; type: functional, cell-based
[27] = test system: U2OS; assay: Cell cycle arrest in human U2OS cells assessed as accumulation at S phase at 5 ug/ml after 18 hrs by propidium iodide staining based flow cytometry (reference value: 19%); type: functional; in short: as §1
[28] = test system: Yamadazyma tenuis; assay: Antifungal activity against Candida tenuis MUCL 29892 by serial dilution method; type: functional, organism-based
[29] = test system: MCF7; assay: Cytotoxicity against human MCF7 cells assessed as reduction in cell viability after 5 days by MTT assay; type: functional, cell-based; details: MCF7, 120 h; in short: as §2
[30] = test system: Mycolicibacterium smegmatis; assay: Antibacterial activity against Mycobacterium smegmatis ATCC 700084 by serial dilution method; type: functional, organism-based
[31] = test system: SK-OV-3; assay: Cytotoxicity against human SKOV3 cells assessed as reduction in cell viability after 5 days by MTT assay; type: functional, cell-based; details: SK-OV-3, 120 h; in short: as §2
[32] = test system: Candida albicans; assay: Antifungal activity against Candida albicans DSM 1665 by serial dilution method; type: functional, organism-based
[33] = test system: U2OS; assay: Induction of apoptosis in human U2OS cells assessed as caspase-3/7 cleavage at 5 ug/ml after 18 hrs by caspase-3/7 green reagent based flow cytometry (reference value: 8.04%)
[34] = test system: U2OS; assay: Induction of apoptosis in human U2OS cells assessed as lamin fragmentation up to 10 ug/ml after 18 hrs by flow cytometry; type: functional, cell-based; in short: as §1

Compound: CC(=O)CC1=C(C)C=C2C[C@@H](C)C(=O)[C@@H](C)[C@@H]2[C@H]1/C=C(C)/C=C(C)/C=C/C(=O)O
- Activity [1]: 1.14%
- Activity [2]: 1.96%
- IC50 [3]: 18.4 µM
- Activity [4]: 21.9%
- Activity [5]: inactive
- Activity [6]: 25.5%
- IC50 [7]: 2.5 µM
- Activity [8]: Active
- Activity [9]: Active
- MIC [10]: 8.3 µg/mL (≈ 20.9 µM)
- Activity [11]: 50.7%
- Activity [12]: inactive
- Activity [13]: inactive
- Activity [14]: 10.8%
- Activity [15]: Active
- Activity [16]: inactive
- Activity [17]: Active
- Activity [18]: inactive
- Ratio [19]: 10 - 20
- Activity [20]: Active
- Activity [21]: 19.1%
- Activity [22]: inactive
- IC50 [23]: 22.9 µM
- Activity [24]: 56.3%
- Activity [25]: inactive
- Activity [26]: Active
- Activity [27]: 17.4%
- Activity [28]: inactive
- IC50 [29]: 7.3 µM
- Activity [30]: inactive
- IC50 [31]: 15.6 µM
- Activity [32]: inactive
- Activity [33]: 3.45%
- Activity [34]: Active
